Data from ChEMBL document CHEMBL4017499, “The Discovery of Novel Antimalarial Aminoxadiazoles as a Promising Nonendoperoxide Scaffold” (J Med Chem, 2017).
Values after ≈ are worked out from the molar mass of the structure shown. Active and inactive are the calls of the source. The rule behind the calls is not given here.

Tests used:
[1] = tested on: Plasma; assay: Drug metabolism in Swiss CD1 mouse assessed as 2-(3-(Pyridin-3-yl)-5-(trifluoromethyl)benzoyl)-N-(4-(pyrrolidin-1-ylmethyl)phenyl)hydrazinecarboxamide in plasma at 300 to 500 mg/kg, po by HPLC analysis; type: ADME, organism-based; conditions: in vivo
How it was run: (§1)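 Mice given high oral doses (250/300 and 500 mg/kg); plasma analysed by HPLC for parent compound and breakdown products, expressed as percentage levels.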

[2] = Oral bioavailability in CD1 mouse at 10 mg/kg measured up to 24 hrs post dose by LC-MS/MS analysis; type: ADME, organism-based; conditions: in vivo
How it was run: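 Oral bioavailability in mouse after a single oral dose of 10 mg/kg.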

[3] = tested on: Plasmodium falciparum; assay: Antiplasmodial activity against Plasmodium falciparum 3D7A infected in red blood cells preincubated for 24 hrs followed by [3H]-hypoxanthine addition measured after 24 hrs by scintillation counting; type: functional, cell-based
How it was run: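 Whole-cell growth assay on sensitive P. falciparum strain 3D7A by [3H]hypoxanthine incorporation; two or three independent biological replicates per value.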

[4] = tested on: Plasmodium falciparum; assay: Antimalarial activity against Plasmodium falciparum 3D7 0087/N9 infected in po dosed SCID mouse assessed as reduction in parasitemia administered 3 days post infection dosed once a day for four consecutive days measured after 7 days; type: functional; conditions: 3D7 0087/N9, po
How it was run: (§2)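 SCID mice engrafted with human parasite P. falciparum Pf 3D70087/N9; oral dosing started 3 days after infection, once daily for four consecutive days; parasitemia compared with untreated controls.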

[5] = tested on: Plasmodium falciparum; assay: Antimalarial activity against Plasmodium falciparum 3D7 0087/N9 infected in po dosed mouse assessed as average daily exposure in whole blood required to reduce parasitemia administered 3 days post infection dosed once a day for four consecutive days measured 7 days post dose; type: functional, organism-based
[6] = Chemical stability in SGF media at pH 1.6 after 14 hrs; type: physicochemical; conditions: simulated gi fluid, pH 1.6, 14 h
How it was run: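 Stability in simulated gastric fluid at pH 1.6, held at 37 °C for up to 24 h; checked for degradation products.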

[7] = Half life in CD1 mouse at 1 mg/kg, iv measured up to 24 hrs post dose by LC-MS/MS analysis; type: ADME, organism-based; conditions: in vivo
How it was run: (§3)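 Pharmacokinetics in mouse after a single intravenous dose of 1 mg/kg.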

[8] = tested on: Mus musculus; assay: (§4) Clearance in CD1 mouse at 1 mg/kg, iv measured up to 24 hrs post dose by LC-MS/MS analysis; type: ADME, organism-based; conditions: mouse, in vivo, 24 h; how it was run: as §3
[9] = Lipophilicity, log D of compound at pH 7.4 by chromatographic method; type: physicochemical; conditions: buffer
[10] = tested on: Plasma; assay: Drug level in Swiss CD1 mouse plasma treated with 5-(3-(Pyridin-3-yl)-5-(trifluoromethyl)phenyl)-N-(4-(pyrrolidin-1-ylmethyl)phenyl)-1,3,4-oxadiazol-2-amine at 500 mg/kg, po by HPLC analysis; type: ADME, organism-based; conditions: in vivo; how it was run: as §1
[11] = tested on: Liver; assay: Intrinsic clearance in human liver microsomes at 0.5 uM up to 45 mins in presence of NADPH by HPLC-MS/MS analysis; type: ADME, microsome; conditions: 0.75 h
[12] = Solubility of the compound in fasted state stimulated intestinal fluid at pH 6.5 by HPLC analysis; type: physicochemical; conditions: fasted state simulated intestinal fluid
How it was run: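 Solubility measured in fasted state simulated intestinal fluid, pH 6.5.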

[13] = tested on: Plasmodium falciparum; assay: Antimalarial activity against Plasmodium falciparum 3D7 0087/N9 infected in SCID mouse assessed as reduction in parasitemia at 50 mg/kg, po administered 3 days post infection dosed once a day for four consecutive days measured 2 days; type: functional, organism-based; how it was run: as §2
[14] = tested on: Plasma; assay: Drug level in Swiss CD1 mouse plasma treated with 5-([3,4'-Bipyridin]-2'-yl)-N-(4-(pyrrolidin-1-ylmethyl)phenyl)-1,3,4-oxadiazol-2-amine at 500 mg/kg, po by HPLC analysis; type: ADME, organism-based; conditions: in vivo; how it was run: as §1
[15] = Ratio of IC50 for chloroquine/pyrimethamine-resistant Plasmodium falciparum Dd2 infected in red blood cells to IC50 for wild type Plasmodium falciparum 3D7A infected in red blood cells; type: functional
[16] = tested on: Plasmodium falciparum; assay: Ratio of IC50 for chloroquine-resistant Plasmodium falciparum T9/94 infected in red blood cells to IC50 for wild type Plasmodium falciparum 3D7A infected in red blood cells; type: functional
[17] = tested on: Plasmodium falciparum; assay: Ratio of IC50 for chloroquine/atovaquone/cycloguanil-resistant Plasmodium falciparum FCR3 infected in red blood cells to IC50 for wild type Plasmodium falciparum 3D7A infected in red blood cells; type: functional
[18] = tested on: Plasmodium falciparum; assay: Ratio of IC50 for chloroquine/pyrimethamine/atovaquone-resistant Plasmodium falciparum Tm90C2B infected in red blood cells to IC50 for wild type Plasmodium falciparum 3D7A infected in red blood cells; type: functional
[19] = Volume of distribution at steady state in CD1 mouse at 1 mg/kg, iv measured up to 24 hrs post dose by LC-MS/MS analysis; type: ADME, organism-based; conditions: in vivo, read-out: Vdss; how it was run: as §3
[20] = tested on: Plasmodium falciparum; assay: Ratio of IC50 for chloroquine/pyrimethamine-resistant Plasmodium falciparum Tm90C2A infected in red blood cells to IC50 for wild type Plasmodium falciparum 3D7A infected in red blood cells; type: functional
[21] = Ratio of IC50 for Plasmodium falciparum HB3 infected in red blood cells to IC50 for wild type Plasmodium falciparum 3D7A infected in red blood cells; type: functional
[22] = tested on: Plasmodium falciparum; assay: Ratio of IC50 for pyrimethamine-resistant Plasmodium falciparum TC08 infected in red blood cells to IC50 for wild type Plasmodium falciparum 3D7A infected in red blood cells; type: functional
[23] = tested on: Plasmodium falciparum; assay: Ratio of IC50 for chloroquine/pyrimethamine-resistant Plasmodium falciparum V1/S infected in red blood cells to IC50 for wild type Plasmodium falciparum 3D7A infected in red blood cells; type: functional
[24] = as §4; type: ADME, organism-based; conditions: CD1, mouse, in vivo; how it was run: as §3
[25] = tested on: Plasmodium falciparum; assay: Antimalarial activity against Plasmodium falciparum 3D7 0087/N9 infected in SCID mouse assessed as reduction in parasitemia at 67 mg/kg, po administered 3 days post infection dosed once a day for four consecutive days measured 7 days post dose; type: functional, organism-based; how it was run: as §2
[26] = tested on: HepG2; assay: Cytotoxicity against human HepG2 cells at 25 uM; type: cell-based; conditions: hepg2, 25 µM
How it was run: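 HepG2 cells exposed to compound at 25 μM to assess mammalian cytotoxicity.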

[27] = tested on: Plasmodium falciparum; assay: Antimalarial activity against Plasmodium falciparum 3D7 0087/N9 infected in SCID mouse assessed as reduction in parasitemia at 120 mg/kg, po administered 3 days post infection dosed once a day for four consecutive days relative to control; type: functional; design: scale not given: the % may be the effect or the level left; how it was run: as §2
[28] = Ratio of TC50 for human HepG2 to IC50 for antiplasmodial activity against Plasmodium falciparum 3D7A infected in red blood cells
How it was run: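 Denominator is the asexual P. falciparum 3D7A IC50 from a [3H]hypoxanthine incorporation assay, using two or three independent biological replicates. Numerator is the 50% toxicity value in HepG2 cells, expressed as Tox50/Pf 3D7 IC50.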

FC(F)(F)c1cc(-c2cccnc2)cc(-c2nnc(Nc3ccc(CN4CCCC4)cc3)o2)c1
Drug metabolism [1]: Metabolite_Detected
bioavailability [2]: 89%
IC50 [3]: 0.03 µM
ED90 [4]: < 20 mg/kg
AUCED90 [5]: < 6.1 µg.hr/ml/day
Stability [6]: Unstable
half-life [7]: 84 min
clearance [8]: 19.5 mL/min/kg
chromatographic logD [9]: 3.3

O=C(NNC(=O)c1cc(-c2cccnc2)cc(C(F)(F)F)c1)Nc1ccc(CN2CCCC2)cc1
Drug metabolism [10]: Metabolite_Detected

CN1CCc2ccc(Nc3nnc(-c4cccc(-c5cccnc5)n4)o3)cc2C1
IC50 [3]: 1.9 µM

CN1Cc2ccc(Nc3nnc(-c4cccc(-c5cccnc5)c4)o3)cc2C1
intrinsic clearance [11]: 5.1 mL/min/g
IC50 [3]: 0.07 µM

FC(F)(F)c1cccc(Nc2nnc(-c3cccc(-c4cccnc4)c3)o2)c1
intrinsic clearance [11]: 3.3 mL/min/g
IC50 [3]: 0.69 µM

CN(C)Cc1ccc(Nc2nnc(-c3cc(-c4cccnc4)cc(C(F)(F)F)c3)o2)cc1
bioavailability [2]: 100%
IC50 [3]: 0.03 µM
solubility [12]: 57 µg/mL (≈ 130 µM)
Activity [13]: Active
ED90 [4]: < 20 mg/kg
AUCED90 [5]: < 2.5 µg.hr/ml/day
half-life [7]: 17.4 min
clearance [8]: 76.9 mL/min/kg
chromatographic logD [9]: 3.2 to 3.3

CN1CCc2ncc(Nc3nnc(-c4cccc(-c5cccnc5)c4)o3)cc2C1
IC50 [3]: 0.02 µM

CN1CCCc2ccc(Nc3nnc(-c4cccc(-c5cccnc5)c4)o3)cc2C1
intrinsic clearance [11]: 9.3 mL/min/g
IC50 [3]: 0.66 µM

CN1CCc2ccc(Nc3nnc(-c4cc(-c5cccnc5)ccn4)o3)cc2C1
intrinsic clearance [11]: < 0.5 mL/min/g
IC50 [3]: 0.2 µM
solubility [12]: 390 µg/mL (≈ 1010 µM)
ED90 [4]: 33.8 mg/kg
AUCED90 [5]: 1.4 µg.hr/ml/day

CN1CCc2ccc(Nc3nnc(-c4cncc(-c5cccnc5)c4)o3)cc2C1
intrinsic clearance [11]: 1.45 mL/min/g
IC50 [3]: 0.03 µM

O=C(NNC(=O)c1cc(-c2cccnc2)ccn1)Nc1ccc(CN2CCCC2)cc1
Drug metabolism [14]: Metabolite_Detected

O=C(O)c1cc(-c2cccnc2)ccn1
Drug metabolism [14]: Metabolite_Detected

O=C(O)c1cc(-c2cccnc2)cc(C(F)(F)F)c1
Drug metabolism [10]: Metabolite_Detected

c1ccc(Nc2nnc(-c3cccc(-c4cccnc4)c3)o2)cc1
intrinsic clearance [11]: 1.8 mL/min/g
IC50 [3]: 1.7 µM

Clc1cccc(Nc2nnc(-c3cccc(-c4cccnc4)c3)o2)c1
intrinsic clearance [11]: 3.7 mL/min/g
IC50 [3]: 5.53 µM

CN1CCc2ccc(Nc3nnc(-c4cc(-c5cccnc5)cc(C(F)(F)F)c4)o3)cc2C1
Ratio IC50 [15]: 1
intrinsic clearance [11]: 0.9 mL/min/g
Ratio IC50 [16]: 1
Ratio IC50 [17]: 1
bioavailability [2]: 90%
IC50 [3]: 0.02 µM
Ratio IC50 [18]: 1
solubility [12]: 1.2 µg/mL (≈ 2.66 µM)
Vd [19]: 3.5 L/kg
Ratio IC50 [20]: 1
Ratio IC50 [21]: 1
Ratio IC50 [22]: 1
ED90 [4]: 9.3 mg/kg
AUCED90 [5]: 2.2 µg.hr/ml/day
Ratio IC50 [23]: 1
clearance [24]: 42 to 43 mL/min/kg

CN1CCc2ccc(Nc3nnc(-c4cccc(-c5cccnc5)c4)o3)nc2C1
IC50 [3]: 0.13 µM

CN1CCc2ccc(Nc3nnc(-c4cc(OC(F)(F)F)cc(-c5cccnc5)c4)o3)cc2C1
intrinsic clearance [11]: < 0.5 mL/min/g
IC50 [3]: 0.22 µM

CN1CCc2ncc(Nc3nnc(-c4cc(-c5cccnc5)cc(C(F)(F)F)c4)o3)cc2C1
Activity [25]: inactive
IC50 [3]: 0.03 µM
solubility [12]: 68 µg/mL (≈ 150 µM)

CN1CCc2ccc(Nc3nnc(-c4cc(-c5cccnc5)ccc4F)o3)cc2C1
intrinsic clearance [11]: 2.9 mL/min/g
IC50 [3]: 0.05 µM

CN1CCc2ccc(Nc3nnc(-c4cccc(-c5cccnc5)c4)o3)cc2C1
intrinsic clearance [11]: 1.8 mL/min/g
IC50 [3]: 0.1 µM

CN1CCc2ccc(Nc3nnc(-c4cc(F)cc(-c5cccnc5)c4)o3)cc2C1
intrinsic clearance [11]: < 0.5 mL/min/g
IC50 [3]: 0.05 µM

CN(C)Cc1ccc(Nc2nnc(-c3cccc(-c4cccnc4)c3)o2)cc1
IC50 [3]: 0.03 µM

CN1CCc2ccc(Nc3nnc(-c4ccnc(-c5cccnc5)c4)o3)cc2C1
IC50 [3]: 0.07 µM

CN1CCOc2ccc(Nc3nnc(-c4cccc(-c5cccnc5)c4)o3)cc2C1
Ratio IC50 [15]: 1
intrinsic clearance [11]: 13.7 mL/min/g
Activity [26]: Non-Toxic
Ratio IC50 [16]: 1
Ratio IC50 [17]: 1
bioavailability [2]: 26.6%
IC50 [3]: 0.07 µM
Ratio IC50 [18]: 1
Vd [19]: 2.6 L/kg
Ratio IC50 [20]: 1
Activity [27]: 81%
Ratio IC50 [21]: 1
Ratio IC50 [22]: 1
ED90 [4]: > 120 mg/kg
Ratio IC50 [23]: 1
Ratio [28]: >100

CN(C)Cc1ccc(Nc2nnc(-c3cc(-c4cccnc4)cc(C(F)(F)F)c3)o2)cn1
IC50 [3]: 0.09 µM
chromatographic logD [9]: 2.9

CN1CCc2ccc(Nc3nnc(-c4ccc(F)c(-c5cccnc5)c4)o3)cc2C1
intrinsic clearance [11]: 2.2 mL/min/g
IC50 [3]: 0.48 µM
